PAFAH2 FP inh – PAFAH2 (human) inhibition; Q99487; recombinant PAFAH2, FP-rhodamine activity probe, fluorescence polarization; inhibition, % at 3.39 µM; 340,000 compounds, 0.99% hits;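 active = inhibition above the mean over all tested compounds plus 3 SD, cut at about 30% in these data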;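 also: inhibitors block probe labeling of enzyme so polarization drops; 0% = enzyme with DMSO and 100% = wells lacking PAFAH2 protein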
PAFAH1B2 FP inh – inhibitors of human PAFAH1B2. P68402. recombinant PAFAH1B2, FP-rhodamine activity probe, fluorescence polarization. inhibition, % at 3.39 µM. 340,000 compounds, 1.2% hits. AID 492953;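 active = inhibition above the mean of all tested compounds plus 3 SD, cut at about 24% in these data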;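 also: 0% = enzyme with DMSO and 100% = wells lacking PAFAH1B2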
ARFGAP1 inh – rat ARFGAP1 inhibition. Q62848. Arfgap1-stimulated ARF1 GTP hydrolysis, GDP FP detection. inhibition, % at 16.5 µM. 360,000 compounds, 0.26% hits;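 active = inhibition above a per-plate limit, mean inhibition of low control wells plus 3 SD, cut at about 25% in these data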;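 also: 0% = DMSO wells with enzyme and 100% = wells lacking Arfgap1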
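Repeats: one replicate per compound; assay system: rat Arfgap1 catalytic domain, aa 1-136; times: enzyme reaction 120 min at 25 °C after 20 min preincubation; detection: FP of antibody-bound GDP Alexa 633 tracer, ex 620/em 688 nm; benchmarks: high control wells lacking Arfgap1, low control full reaction with DMSO; reagent: human ARF1(Δ1-17)-GTP substrate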
pPAFAH inh – pPAFAH (human) enzyme inhibition; recombinant pPAFAH, FP-rhodamine probe fluorescence polarization; inhibition, % at 3.39 µM; 330,000 compounds, 1.5% hits; AID 463082;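 active = inhibition above the mean inhibition across the screen plus 3 SD, cut at about 25% in these data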;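 also: inhibitors block binding of the rhodamine activity-based probe so polarization drops; 0% = enzyme with DMSO and 100% = wells lacking pPAFAH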
ASAP1 inh – inhibitors of human ASAP1 ArfGAP activity; ASAP1-stimulated ARF1 GTP hydrolysis, GDP FP detection; inhibition, % at 16.5 µM; 360,000 compounds, 0.19% hits; in the data active = inhibition above about 25%;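 also: 0% = vehicle with enzyme and substrate and 100% = no enzyme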
Target sequence (Q9ULH1 325-724 limits assumed): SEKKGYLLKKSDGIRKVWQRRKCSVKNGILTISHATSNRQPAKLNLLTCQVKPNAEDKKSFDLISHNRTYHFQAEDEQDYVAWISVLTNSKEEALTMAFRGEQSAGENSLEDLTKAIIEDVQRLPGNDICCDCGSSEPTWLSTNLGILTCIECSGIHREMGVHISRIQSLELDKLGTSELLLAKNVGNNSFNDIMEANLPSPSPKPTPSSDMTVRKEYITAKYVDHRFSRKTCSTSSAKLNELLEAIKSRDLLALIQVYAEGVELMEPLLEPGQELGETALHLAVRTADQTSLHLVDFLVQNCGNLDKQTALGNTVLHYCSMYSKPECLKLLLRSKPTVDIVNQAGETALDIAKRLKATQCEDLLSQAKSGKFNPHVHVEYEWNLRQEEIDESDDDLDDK
PAFAH1B3 FP inh – PAFAH1B3 (human) inhibition; recombinant PAFAH1B3, FP-rhodamine probe, fluorescence polarization; inhibition, % at 3.39 µM; 340,000 compounds, 0.28% hits; AID 492972;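 active = inhibition above the screen-wide average of all tested compounds plus 3 SD, cut at about 25% in these data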;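 also: 0% = enzyme with DMSO only and 100% = wells lacking PAFAH1B3 protein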
Target sequence (Q15102 whole entry, looked up): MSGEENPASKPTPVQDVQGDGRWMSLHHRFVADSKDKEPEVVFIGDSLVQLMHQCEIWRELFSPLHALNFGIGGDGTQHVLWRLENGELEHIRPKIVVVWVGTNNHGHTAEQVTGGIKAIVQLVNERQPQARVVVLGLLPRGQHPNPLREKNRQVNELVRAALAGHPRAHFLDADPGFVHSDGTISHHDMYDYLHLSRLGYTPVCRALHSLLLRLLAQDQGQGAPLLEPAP
pPAFAH FP conf – confirmation of human plasma PAF acetylhydrolase (pPAFAH) inhibitors; shares compounds with pPAFAH inh; recombinant pPAFAH, FP-Rh probe fluorescence polarization; inhibition, % at 3.39 µM; 2,300 compounds, 72% hits;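 active = mean inhibition of the triplicate above the hit cutoff set for the earlier primary screen, cut at about 25% in these data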;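 also: 0% = enzyme with DMSO and 100% = wells lacking pPAFAH enzyme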
Starred values were filed as active, the others as inactive. Shown are actives, neighbours in structure and some others; about 2.7% of the full set was active somewhere.

What do the screens show for `COc1cc(/C=N/n2cnnc2)ccc1OCCOc1ccccc1`?
PAFAH2 FP inh: -2; PAFAH1B2 FP inh: 4; ARFGAP1 inh: -3; pPAFAH inh: 3; ASAP1 inh: -13; PAFAH1B3 FP inh: 2

Results for N=C1C(c2ccccc2)=C(O)CN1c1cccc(S(=O)(=O)N2CCOCC2)c1 ?
PAFAH2 FP inh: -2; PAFAH1B2 FP inh: -1; ARFGAP1 inh: -13; pPAFAH inh: 44*; ASAP1 inh: 6; PAFAH1B3 FP inh: 7; pPAFAH FP conf: 2

Results for O=C(N/N=C/c1ccc([N+](=O)[O-])o1)c1ccc(NS(=O)(=O)c2cccs2)cc1 ?
PAFAH2 FP inh: 14; PAFAH1B2 FP inh: 3; ARFGAP1 inh: 0; pPAFAH inh: 39*; ASAP1 inh: 9; PAFAH1B3 FP inh: 18; pPAFAH FP conf: 12

What do the screens show for `CC1=C(C(=O)OCc2ccccc2)C(c2ccc(-c3ccccc3)cc2)NC(=O)N1CCCCCC(=O)O` (stereo not drawn)?
PAFAH2 FP inh: 11; PAFAH1B2 FP inh: 4; ARFGAP1 inh: -2; pPAFAH inh: 46*; ASAP1 inh: -17; PAFAH1B3 FP inh: 4; pPAFAH FP conf: 41*

What do the screens show for `CCCCNC(=S)NNC(=O)c1cc(C2CC2)nc2ccccc12`?
PAFAH2 FP inh: 4; PAFAH1B2 FP inh: 5; ARFGAP1 inh: -2; ASAP1 inh: -3; PAFAH1B3 FP inh: 5

Results for Cc1cccc(CN2[C@@H](C)[C@H](c3ccccc3)Oc3cc(Br)ccc3S2(=O)=O)c1 ?
ARFGAP1 inh: 15; ASAP1 inh: 0

Results for COC(=O)C1=C(O)/C(=C\c2ccc(CNS(=O)(=O)c3ccc(Cl)cc3)o2)N=C1C ?
PAFAH2 FP inh: 16; PAFAH1B2 FP inh: 7; ARFGAP1 inh: 8; pPAFAH inh: 16; ASAP1 inh: -12; PAFAH1B3 FP inh: 3

Results for O=C1NC(=S)/C(=C\c2ccc(-c3ccccc3Cl)o2)S1 ?
PAFAH2 FP inh: 41*; PAFAH1B2 FP inh: 9; ARFGAP1 inh: -23; pPAFAH inh: 70*; ASAP1 inh: -6; PAFAH1B3 FP inh: 24; pPAFAH FP conf: 79*

What do the screens show for `Cc1cc(Nc2cc(Cl)cc(Cl)c2)nc(N)n1`?
PAFAH2 FP inh: 1; PAFAH1B2 FP inh: 5; ARFGAP1 inh: 16; pPAFAH inh: 0; ASAP1 inh: -9; PAFAH1B3 FP inh: 5

Results for CCSc1nnc(NC(=O)CSc2sc3c(O)cc(=O)[nH]c3c2C#N)s1 ?
PAFAH2 FP inh: 50*; PAFAH1B2 FP inh: 29*; ARFGAP1 inh: -2; pPAFAH inh: 39*; ASAP1 inh: 6; PAFAH1B3 FP inh: 17; pPAFAH FP conf: 35*

Results for CCCCCCCc1nn2c(=O)cc(O)nc2s1 ?
PAFAH2 FP inh: -3; PAFAH1B2 FP inh: 9; ARFGAP1 inh: -4; pPAFAH inh: 47*; ASAP1 inh: -4; PAFAH1B3 FP inh: 2; pPAFAH FP conf: 10

Results for O=c1cc(-c2ccc(O)cc2)oc2c(O)c(O)c(O)c(O)c12 ?
PAFAH2 FP inh: 69*; PAFAH1B2 FP inh: 26*; ARFGAP1 inh: -12; pPAFAH inh: 37*; ASAP1 inh: -9; PAFAH1B3 FP inh: 52*; pPAFAH FP conf: 72*

How did COc1ccc2nc(NS(=O)(=O)c3ccc(NC(C)=O)cc3)sc2c1 do in these assays?
PAFAH2 FP inh: 14; PAFAH1B2 FP inh: 1; ARFGAP1 inh: 5; pPAFAH inh: 6; ASAP1 inh: 9; PAFAH1B3 FP inh: 8

How did Cc1cc(C)cc(OCC(=O)Nc2ccc(N3CCCC3)cc2)c1 do in these assays?
PAFAH2 FP inh: 8; PAFAH1B2 FP inh: -2; pPAFAH inh: 36*; PAFAH1B3 FP inh: 3; pPAFAH FP conf: 30*

Results for COc1ccccc1N1C(=O)c2ccc(C(=O)Nc3nccs3)cc2C1=O ?
ARFGAP1 inh: 3; pPAFAH inh: 43*; ASAP1 inh: 8; pPAFAH FP conf: 1

How did O=C(N/N=C/c1ccc(O)c(O)c1)c1ccc(CSc2cccc3cccnc23)cc1 do in these assays?
PAFAH2 FP inh: 24; PAFAH1B2 FP inh: 10; ARFGAP1 inh: 8; pPAFAH inh: 69*; ASAP1 inh: 1; PAFAH1B3 FP inh: 17; pPAFAH FP conf: 86*

What do the screens show for `N#C/C(=C\c1ccc(O)c(O)c1)C(=O)Nc1cccc2ncccc12`?
PAFAH2 FP inh: 49*; PAFAH1B2 FP inh: 10; ARFGAP1 inh: 5; pPAFAH inh: 52*; ASAP1 inh: 18; PAFAH1B3 FP inh: 15; pPAFAH FP conf: 70*

Results for OC[C@@H]1CN(Cc2ccc3c(c2)OCO3)C[C@H](n2cnc3c(N4CCCC4)ncnc32)O1 ?
ARFGAP1 inh: 16; ASAP1 inh: -1

What do the screens show for `Clc1ccc(C2Nc3cccc4cccc(c34)N2)cc1`?
PAFAH2 FP inh: -3; PAFAH1B2 FP inh: 12; ARFGAP1 inh: 15; pPAFAH inh: 16; ASAP1 inh: -8; PAFAH1B3 FP inh: 13

Results for CC(=O)O[C@H]1[C@H](C)OC=C[C@@H]1OC(C)=O ?
PAFAH2 FP inh: -6; PAFAH1B2 FP inh: 2; ARFGAP1 inh: 2; pPAFAH inh: 1; ASAP1 inh: 0; PAFAH1B3 FP inh: -2

How did COc1cccc(C(=O)N[C@H](C(=O)N2CCC[C@H]2C(=O)NCc2ccccc2)C2CCCCC2)c1 do in these assays?
ARFGAP1 inh: -7; ASAP1 inh: -1

How did C/C(=N\NC(=O)c1cc2ccccc2cc1O)c1ccc2c(c1)OCO2 do in these assays?
PAFAH2 FP inh: 9; PAFAH1B2 FP inh: 7; ARFGAP1 inh: 6; pPAFAH inh: 55*; ASAP1 inh: 0; PAFAH1B3 FP inh: -2; pPAFAH FP conf: 6

What do the screens show for `OCCN1CCN(CCCN2c3ccccc3Sc3ccc(Cl)cc32)CC1`?
PAFAH2 FP inh: 3; PAFAH1B2 FP inh: 0; ARFGAP1 inh: 5; pPAFAH inh: 39*; ASAP1 inh: 1; PAFAH1B3 FP inh: -3; pPAFAH FP conf: 33*

Results for CC(=O)c1ccc2c(c1)C1C=CCC1C(C(=O)O)N2 (stereo not drawn) ?
ARFGAP1 inh: -8; ASAP1 inh: -11

Results for COc1cccc(C(=O)N(Cc2ccco2)Cc2cc3cccc(C)c3[nH]c2=O)c1 ?
PAFAH2 FP inh: -4; PAFAH1B2 FP inh: 2; ARFGAP1 inh: 7; pPAFAH inh: 25*; ASAP1 inh: 3; PAFAH1B3 FP inh: 9

Results for Cc1ccc(N2CC(C(=O)Nc3ccc(C)c(S(=O)(=O)N(C)C)c3)CC2=O)cc1 (stereo not drawn) ?
PAFAH2 FP inh: 6; PAFAH1B2 FP inh: 0; ARFGAP1 inh: -2; pPAFAH inh: 4; ASAP1 inh: 12; PAFAH1B3 FP inh: 11
